Laboratory results published in ChEMBL document CHEMBL3627647, “Antibacterial properties of 3-(phenylsulfonyl)-2-pyrazinecarbonitrile” (Bioorg Med Chem Lett, 2015).
≈ marks a conversion by molar mass, not a printed value. Calls of active or inactive are those of the source. No cut-off for these calls is given here. Peptide text beside a SMILES is read from it. * marks the point of attachment. βNA = c1ccc2cc(N*)ccc2c1

Legend:
Staphylococcus aureus [1] = experiment: (§1) Antibacterial activity against methicillin-resistant Staphylococcus aureus MW2 infected in young adult stage of Caenorhabditis elegans glp-4(bn2);sek-1 (km4) assessed as prolongation of survival at 50 ug/ml after 5 days by Sytox Orange staining-based bright field microscopic analysis relative to control; format: functional; details: MW2, 120 h
How it was run: (§2)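 Young adult C. elegans glp-4(bn2);sek-1(km4) co-inoculated in 384-well plates with MRSA MW2 and 2-fold serial dilutions (0.78–100 µg/mL). DMSO ≤1%; 1% DMSO was the negative control and vancomycin the positive control. Dead worms were stained with Sytox Orange and imaged with brightfield. Survival = fraction of worm area not fluorescent.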

Staphylococcus aureus [2] = experiment: as §1, with “0.78 to 25” for “50”; format: functional; how it was run: as §2
Enterococcus faecium = experiment: Antibacterial activity against Enterococcus faecium E007 after overnight incubation by broth microdilution method; format: functional
Staphylococcus aureus [3] = experiment: as §1, with “100” for “50”; format: functional; details: MW2, 120 h; how it was run: as §2
Acinetobacter baumannii [4] = experiment: Antibacterial activity against Acinetobacter baumannii ATCC 17978 after overnight incubation by broth microdilution method; format: functional
Enterobacter sp. [5] = experiment: Antibacterial activity against Enterobacter sp. KCTC 2625 after overnight incubation by broth microdilution method; format: functional
Klebsiella pneumoniae [6] = experiment: Antibacterial activity against Klebsiella pneumoniae ATCC 77326 after overnight incubation by broth microdilution method; format: functional
Staphylococcus aureus [7] = experiment: Antibacterial activity against methicillin-resistant Staphylococcus aureus MW2 after overnight incubation by broth microdilution method; format: functional
How it was run: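 Broth microdilution MIC against MRSA MW2 in Müller-Hinton broth.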

Pseudomonas aeruginosa [8] = experiment: Antibacterial activity against Pseudomonas aeruginosa PA14 after overnight incubation by broth microdilution method; format: functional
Klebsiella pneumoniae [9] = experiment: Antibacterial activity against Klebsiella pneumoniae ATCC 77326 after overnight incubation by microplate checkerbroad assay in presence of PSPC; format: functional, organism-based
How it was run: (§3)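 Microplate checkerboard: PSPC at final 1–64 µg/mL crossed with polymyxin B at final 0.063–64 µg/mL; minimum growth-inhibiting concentrations alone and in combination determined and used to calculate FIC index.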

Acinetobacter baumannii [10] = experiment: Antibacterial activity against Acinetobacter baumannii ATCC 17978 after overnight incubation by microplate checkerbroad assay in presence of PSPC; format: functional, organism-based
How it was run: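 Checkerboard microplate growth inhibition. PSPC at final 1–64 µg/mL combined with polymyxin B at final 0.063–64 µg/mL. The lowest concentrations inhibiting growth alone and in combination were used to calculate the FIC index.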

Enterobacter sp. [11] = experiment: Antibacterial activity against Enterobacter sp. KCTC 2625 assessed as growth inhibition at 64 ug/ml after overnight incubation by broth microdilution method; format: functional, organism-based
Pseudomonas aeruginosa [12] = experiment: Antibacterial activity against Pseudomonas aeruginosa PA14 assessed as growth inhibition at 64 ug/ml after overnight incubation by broth microdilution method; format: functional, organism-based
Acinetobacter baumannii [13] = experiment: Antibacterial activity against Acinetobacter baumannii ATCC 17978 assessed as growth inhibition at 64 ug/ml after overnight incubation by broth microdilution method; format: functional, organism-based
Klebsiella pneumoniae [14] = experiment: Antibacterial activity against Klebsiella pneumoniae ATCC 77326 assessed as growth inhibition at 64 ug/ml after overnight incubation by broth microdilution method; format: functional, organism-based
[15] = Hemolytic activity in sheep erythrocytes at 0.063 to 64 ug/ml after 1 hr; format: ADME, cell-based, Ovis aries; details: erythrocyte
How it was run: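 Sheep red blood cells exposed 1 hour to serial dilutions (0.063–64 µg/ml); Triton X-100 at 0.001–1% as positive control; hemolysis scored visually and confirmed by absorbance at 540 nm.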

Enterobacter sp. [16] = experiment: Antibacterial activity against Enterobacter sp. KCTC 2625 after overnight incubation by broth microdilution method in presence of 64 ug/ml efflux pump inhibitor PAbetaN; format: functional
HEK293 [17] = experiment: Toxicity in HEK293 cells assessed as decrease in cell survival rate after 24 hrs by WST-1 assay; format: cell-based; details: human, hek293, 24 h
How it was run: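 HEK-293 cells treated with serial dilutions over 1–64 µg/mL; rotenone as positive control; viability read spectrophotometrically from WST-1 conversion to formazan by viable cells.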

Acinetobacter baumannii [18] = experiment: Antibacterial activity against Acinetobacter baumannii ATCC 17978 after overnight incubation by microplate checkerbroad assay in presence of polymyxin B; format: functional; how it was run: as §3
Klebsiella pneumoniae [19] = experiment: Antibacterial activity against Klebsiella pneumoniae ATCC 77326 after overnight incubation by broth microdilution method in presence of 64 ug/ml efflux pump inhibitor PAbetaN; format: functional
[20] = Toxicity in HEK293 cells assessed as cell survival rate up to 2 ug/ml after 24 hrs by WST-1 assay relative to control; format: cell-based; details: human, read-out: Survival
How it was run: (§4)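 HEK-293 cells treated with serial dilutions (1–64 µg/mL); rotenone as positive control. Viability read spectrophotometrically from conversion of WST-1 to formazan.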

Acinetobacter baumannii [21] = experiment: Ratio of MIC for Acinetobacter baumannii ATCC 17978 in absence of 64 ug/ml efflux pump inhibitor PAbetaN to MIC for Acinetobacter baumannii ATCC 17978 in presence of 64 ug/ml efflux pump inhibitor PAbetaN; format: functional
Klebsiella pneumoniae [22] = experiment: Antibacterial activity against Klebsiella pneumoniae ATCC 77326 after overnight incubation by microplate checkerbroad assay in presence of polymyxin B; format: functional; how it was run: as §3
Acinetobacter baumannii [23] = experiment: Antibacterial activity against Acinetobacter baumannii ATCC 17978 after overnight incubation by broth microdilution method in presence of 64 ug/ml efflux pump inhibitor PAbetaN; format: functional
Staphylococcus aureus [24] = experiment: Bactericidal activity against methicillin-resistant Staphylococcus aureus MW2 at 40 ug/ml measured for 4 hrs by time-kill assay; format: functional
Staphylococcus aureus [25] = experiment: Ratio of MIC for methicillin-resistant Staphylococcus aureus MW2 to MEC for methicillin-resistant Staphylococcus aureus MW2 infected in young adult stage of Caenorhabditis elegans glp-4(bn2);sek-1 (km4); format: functional
How it was run: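 The MW2 MIC was measured in Müller-Hinton broth. For the MEC, young adult glp-4(bn2);sek-1(km4) worms were co-inoculated with MW2 in 384-well plates with 2-fold dilutions (0.78–100 µg/mL), with DMSO at or below 1%. Dead worms were stained with Sytox Orange. Survival was taken as […] per well.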

Staphylococcus aureus [26] = experiment: Antibacterial activity against methicillin-resistant Staphylococcus aureus MW2 infected in young adult stage of Caenorhabditis elegans glp-4(bn2);sek-1 (km4) assessed as prolongation of survival after 5 days by Sytox Orange staining-based bright field microscopic analysis; format: functional; details: MW2, 120 h, read-out: MEC; how it was run: as §2
Pseudomonas aeruginosa [27] = experiment: Ratio of MIC for Pseudomonas aeruginosa PA14 in absence of 64 ug/ml efflux pump inhibitor PAbetaN to MIC for Pseudomonas aeruginosa PA14 in presence of 64 ug/ml efflux pump inhibitor PAbetaN; format: functional
Pseudomonas aeruginosa [28] = experiment: Antibacterial activity against Pseudomonas aeruginosa PA14 after overnight incubation by broth microdilution method in presence of 64 ug/ml efflux pump inhibitor PAbetaN; format: functional
Caenorhabditis elegans = experiment: Toxicity in Caenorhabditis elegans glp-4(bn2);sek-1 (km4) after 5 days by Sytox Orange staining-based bright field microscopic analysis; format: organism-based; details: in vivo, 120 h
How it was run: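 Young adult C. elegans glp-4(bn2);sek-1(km4) co-inoculated in 384-well plates with MRSA strain MW2 and 2-fold serial dilutions (0.78–100 µg/mL), DMSO ≤1%; dead worms stained with Sytox Orange, survival from fluorescent worm area relative to total worm area.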

Klebsiella pneumoniae [29] = experiment: Ratio of MIC for Klebsiella pneumoniae ATCC 77326 in absence of 64 ug/ml efflux pump inhibitor PAbetaN to MIC for Klebsiella pneumoniae ATCC 77326 in presence of 64 ug/ml efflux pump inhibitor PAbetaN; format: functional
Enterobacter sp. [30] = experiment: Ratio of MIC for Enterobacter sp. KCTC 2625 in absence of 64 ug/ml efflux pump inhibitor PAbetaN to MIC for Enterobacter sp. KCTC 2625 in presence of 64 ug/ml efflux pump inhibitor PAbetaN; format: functional
[31] = Toxicity in HEK293 cells assessed as cell survival rate at 64 ug/ml after 24 hrs by WST-1 assay relative to control; format: cell-based; details: human, read-out: Survival; how it was run: as §4
HEK293 [32] = experiment: Toxicity in HEK293 cells assessed as mortality rate at 4 ug/ml after 24 hrs by WST-1 assay relative to control; format: cell-based; details: human, hek293, 24 h; how it was run: as §4
Staphylococcus aureus [33] = experiment: Bactericidal activity against methicillin-resistant Staphylococcus aureus MW2 after overnight incubation; format: functional
Staphylococcus aureus [34] = experiment: Ratio of MBC to MIC for methicillin-resistant Staphylococcus aureus MW2; format: functional

`CN[C@H](CC(C)C)C(=O)N[C@H]1C(=O)N[C@@H](CC(N)=O)C(=O)N[C@H]2C(=O)N[C@H]3C(=O)N[C@H](C(=O)N[C@H](C(=O)O)c4cc(O)cc(O)c4-c4cc3ccc4O)[C@H](O)c3ccc(c(Cl)c3)Oc3cc2cc(c3O[C@@H]2O[C@H](CO)[C@@H](O)[C@H](O)[C@H]2O[C@H]2C[C@](C)(N)[C@H](O)[C@H](C)O2)Oc2ccc(cc2Cl)[C@H]1O` [VANCOMYCIN] gave a survival at 50 µg/mL (Staphylococcus aureus [1]) greater than 97%, a Survival (Staphylococcus aureus [2]) greater than 90% and an MIC (Enterococcus faecium) of 4 µg/mL (≈ 2.76 µM). For the same compound, the survival at 100 µg/mL (Staphylococcus aureus [3]) was greater than 97%.
Compound `N#Cc1nccnc1[S+]([O-])c1ccccc1` (stereo not drawn) has an MIC (Acinetobacter baumannii [4]) of 32 µg/mL (≈ 140 µM), an MIC (Enterobacter sp. [5]) greater than 64 µg/mL and an MIC (Klebsiella pneumoniae [6]) of 64 µg/mL (≈ 279 µM). For the same compound, the MIC (Enterococcus faecium) was 8 µg/mL (≈ 34.9 µM), the MIC (Staphylococcus aureus [7]) was 4 µg/mL (≈ 17.4 µM) and the MIC (Pseudomonas aeruginosa [8]) was greater than 64 µg/mL.
POLYMYXIN B showed an MIC (Klebsiella pneumoniae [9]) of 2 µg/mL, an MIC (Acinetobacter baumannii [4]) of 0.5 µg/mL and an MIC (Enterobacter sp. [5]) of 32 µg/mL. For the same compound, the MIC (Klebsiella pneumoniae [6]) was 16 µg/mL, the MIC (Acinetobacter baumannii [10]) was 0.125 µg/mL and the MIC (Pseudomonas aeruginosa [8]) was 2 µg/mL.
With `N#Cc1nccnc1Sc1ccccc1` the MIC (Acinetobacter baumannii [4]) was greater than 64 µg/mL, the MIC (Enterobacter sp. [5]) was greater than 64 µg/mL and the MIC (Klebsiella pneumoniae [6]) was greater than 64 µg/mL. The MIC (Enterococcus faecium) was greater than 64 µg/mL, the MIC (Staphylococcus aureus [7]) was greater than 64 µg/mL and the MIC (Pseudomonas aeruginosa [8]) was greater than 64 µg/mL.
For `N=C(N)NCCC[C@H](NC(=O)[C@@H](N)Cc1ccccc1)C(=O)Nc1ccc2ccccc2c1` (H-Phe-Arg-βNA), the “growth inhibition (GI)” value (Enterobacter sp. [11]) was “inactive”, the “growth inhibition (GI)” value (Pseudomonas aeruginosa [12]) was “inactive” and the “growth inhibition (GI)” value (Acinetobacter baumannii [13]) was “inactive”. For the same compound, the “growth inhibition (GI)” value (Klebsiella pneumoniae [14]) was “inactive”.
With `N#Cc1nccnc1S(=O)(=O)c1ccccc1` the Activity [15] was “Non-toxic”, the MIC (Enterobacter sp. [16]) was 8 µg/mL and the Activity (HEK293 [17]) was “Dose-dependent effect”. The MIC (Acinetobacter baumannii [4]) was 32 µg/mL (≈ 130 µM), the MIC (Enterobacter sp. [5]) was greater than 64 µg/mL and the survival at 50 µg/mL (Staphylococcus aureus [1]) was 46%. The “fractional inhibitory concentration index (FICI)” value (Acinetobacter baumannii [18]) was 0.375, the MIC (Acinetobacter baumannii [18]; Acinetobacter baumannii, ATCC 17978) was 4 µg/mL and the MIC (Klebsiella pneumoniae [19]) was 8 µg/mL. The viability at 24 h [20] was 90%, the Survival (Staphylococcus aureus [2]) was greater than 90% and the MIC (Klebsiella pneumoniae [6]) was 64 µg/mL (≈ 261 µM). The MIC (Enterococcus faecium) was 8 µg/mL (≈ 32.6 µM), the Ratio (Acinetobacter baumannii [21]) was 8 and the “fractional inhibitory concentration index (FICI)” value (Klebsiella pneumoniae [22]) was 0.141. For the same compound, the MIC (Klebsiella pneumoniae [22]; Klebsiella pneumoniae, ATCC 77326) was 1 µg/mL, the MIC (Acinetobacter baumannii [23]) was 4 µg/mL and the Activity (Staphylococcus aureus [24]) was 100%. For the same compound, the Ratio (Staphylococcus aureus [25]) was “>=5”, the minimal effective concentration (Staphylococcus aureus [26]) was no more than 0.78 µg/mL and the MIC (Staphylococcus aureus [7]) was 4 µg/mL (≈ 16.3 µM). The Ratio (Pseudomonas aeruginosa [27]) was greater than 4, the MIC (Pseudomonas aeruginosa [28]) was 16 µg/mL and the Activity (Caenorhabditis elegans) was “Dose-dependent effect”. For the same compound, the Ratio (Klebsiella pneumoniae [29]) was 8, the Ratio (Enterobacter sp. [30]) was greater than 8 and the survival at 100 µg/mL (Staphylococcus aureus [3]) was 16%. It also gave a viability at 24 h, 64 ug/ml [31] of 8.5%, a mortality (HEK293 [32]) of 69% and an MBC (Staphylococcus aureus [33]) of 16 µg/mL (≈ 65.2 µM). It also gave a Ratio (Staphylococcus aureus [34]) of 4 and an MIC (Pseudomonas aeruginosa [8]) greater than 64 µg/mL.
